The nature of assay [1]: Binding affinity was measured by equilibrium competing with [3H]IP3 (Inositol 1,4,5-trisphosphate receptor). In outline:
(§1)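 Membranes from livers of male Wistar rats were Percoll-purified. A 0.1 mg protein sample in 50 mM Tris, 1 mM EGTA, pH 8.3 was incubated 5 min at 4 °C with [³H]IP₃ (45 nCi, 40 Ci/mmol) and competing ligand. The incubation was stopped by centrifugation, and pellets were scintillation-counted. Parameters came from logistic fits. Nonspecific binding was 10–15%. Triplicate, means ± SEM.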

The nature of assay [2]: Hill coefficient for [Ca2+] release was evaluated. The class given is functional. The method, boiled down: (§2)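 Saponin-permeabilized hepatocytes (10⁶ cells·mL⁻¹, 10 µg·mL⁻¹ saponin) loaded to steady state with ⁴⁵Ca²⁺ (20 µCi·mL⁻¹) for 5 min at 37 °C in cytosol-like medium (free Ca²⁺ 200 nM, 7.5 mM ATP, FCCP, PIPES pH 7.0). Cells diluted 5-fold into ATP-free medium with 1.25 µM thapsigargin; ligand added after 15 s, stores filtered 60 s later. Logistic fits gave maximal response, EC50 and Hill slope; means ± SEM.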

Assay [3] has as its system IP3 receptor (Rattus norvegicus). Put plainly: Concentration response relationship was fitted to logistic equations using kaleidagraph software from which maximal response was measured.
Assay [4] in a line: Concentration response relationship was used to measure half-maximally effective agonist concentration. The class given is functional. The method, boiled down: as §2
A short description of assay [5]: Ratio of EC50 and Kd. The class given is functional.
The nature of assay [6]: Hill coefficient for equilibrium binding was evaluated (Inositol 1,4,5-trisphosphate receptor). The method, boiled down:
as §1

The test system of assay [7] is IP3 receptor (Rattus norvegicus). Put plainly: Maximal Ca+ release response was determined from permeabilized rat hepatocyte assay.
For assay [8] the test system is unchanged. Nature of the assay: [Ca2+] release with 10 uM was measured by non-specific binding method.
A short description of assay [9]: compound was tested and the Ratio of EC50 and Kd was found out. The class given is functional.

The term Kd denotes the concentration at which binding is half-saturated. A word on the Hill slope: it is the slope factor of the fitted curve. By EC50 is commonly meant the concentration that produces a half-maximal response. Higher therefore signals a need for much substance. In [1], `O=P(O)(O)OC1[C@@H](OP(=O)(O)O)C(O)C(O)[C@@H](OP(=O)(O)O)[C@H]1O` (stereo partly specified) registered a Kd of 1.7 nM. Besides, the figures for the Hill slope in assay [2] and in [6] were 2.9 and 0.88, respectively. Besides, the Max response in [3] is 32%. Moreover, the EC50 in [4] amounted to 201 nM. Moreover, in assay [5], the Ratio turned out to be 120.
In assay [7], `CO[C@@H]1O[C@H](CO)[C@@H](O[C@H]2O[C@@H](CO)[C@@H](OP(=O)(O)O)[C@H](OP(=O)(O)O)[C@@H]2O)[C@H]1OP(=O)(O)O` showed a Max response of 33%. In [1], this molecule showed a dissociation constant (Kd) of 4.4 nM. Also, the values for the Hill slope in assay [2] and in assay [6] were 3.4 and 0.99, respectively. This molecule yielded an EC50 in assay [4] of 484 nM. In assay [8], this molecule gave an IP3-sensitive Ca2+ stores of 89%. In [9], the Ratio stood at 110.
With `CCCOC1O[C@H](CO)[C@H](O[C@@H]2OC(CO)[C@H](OP(=O)(O)O)C(OP(=O)(O)O)[C@@H]2O)[C@@H]1OP(=O)(O)O` (stereo partly specified), the Max response in assay [7] worked out at 42%. The dissociation constant (Kd) in assay [1] came to 4.7 nM. Besides, the Hill slope in [2] was determined as 2.1; in assay [6], 0.97. Also, the EC50 in assay [4] was 491 nM. In [8], this molecule showed an IP3-sensitive Ca2+ stores of 87%. Moreover, the Ratio in assay [9] amounted to 104.
For `O=P(O)(O)OC1[C@@H](OP(=O)(O)O)C(CO)O[C@@H](O[C@@H]2[C@H](OP(=O)(O)O)C(OCCCc3ccccc3)O[C@@H]2CO)[C@H]1O` (stereo partly specified), in [7], the Max response stood at 34%. In assay [1], the equilibrium dissociation constant (Kd) was found to be 3.1 nM. Further, the figures for the Hill slope in assay [2] and in assay [6] were 3.9 and 1.16, respectively. The same molecule gave an EC50 in [4] of 381 nM. The IP3-sensitive Ca2+ stores in [8] came out at 87%. Besides, the Ratio in [9] was found to be 123.
For `O=P(O)(O)OC1[C@@H](OP(=O)(O)O)C(CO)O[C@@H](O[C@@H]2[C@H](OP(=O)(O)O)C(OCCCc3cc(CCCOC4O[C@H](CO)[C@H](O[C@@H]5OC(CO)[C@H](OP(=O)(O)O)C(OP(=O)(O)O)[C@@H]5O)[C@@H]4OP(=O)(O)O)c(CCCOC4O[C@H](CO)[C@H](O[C@@H]5OC(CO)[C@H](OP(=O)(O)O)C(OP(=O)(O)O)[C@@H]5O)[C@@H]4OP(=O)(O)O)cc3CCCOC3O[C@H](CO)[C@H](O[C@@H]4OC(CO)[C@H](OP(=O)(O)O)C(OP(=O)(O)O)[C@@H]4O)[C@@H]3OP(=O)(O)O)O[C@@H]2CO)[C@H]1O` (stereo partly specified), in [1], binding was characterised by a dissociation constant (Kd) of 4.3 nM. For the same molecule, the Hill slope in assay [2] stood at 2.1; in assay [6] it was 1.04. The molecule also displayed a Max response in assay [3] of 42%. In assay [4], this molecule registered an EC50 of 161 nM. Also, the IP3-sensitive Ca2+ stores in [8] worked out at 101%. Besides, the Ratio in [5] stood at 37.
Molecule `O=P(O)(O)OC1[C@@H](OP(=O)(O)O)C(CO)O[C@@H](O[C@@H]2[C@H](OP(=O)(O)O)C(OCCCc3ccc(CCCOC4O[C@H](CO)[C@H](O[C@@H]5OC(CO)[C@H](OP(=O)(O)O)C(OP(=O)(O)O)[C@@H]5O)[C@@H]4OP(=O)(O)O)cc3)O[C@@H]2CO)[C@H]1O` (stereo partly specified) yielded a Kd in assay [1] of 3.6 nM. Besides, the Hill slope amounted to 2.2 in [2] and 0.95 in assay [6]. For the same molecule, in assay [3], the Max response was found to be 31%. In assay [4], this molecule registered an EC50 of 215 nM. In assay [8], this molecule displayed an IP3-sensitive Ca2+ stores of 92%. Further, the Ratio in [5] was determined as 60.

These data come from ChEMBL document CHEMBL1133631, “Synthesis of potent agonists of the D-myo-inositol 1,4, 5-trisphosphate receptor based on clustered disaccharide polyphosphate analogues of adenophostin A” (J Med Chem, 2000).
